The list is not random: actives were taken first. Their share in the collection is about 2.7%.
Yeast life ext – yeast lifespan extension | AID 775 | inhibition of the nicotinamide effect, % at 10 µM | 130,000 tested, 0.68% active | S. cerevisiae growth with nicotinamide, OD615; deaD strain in restrictive glucose medium;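 active = inhibition above a set limit, placed 3 SD over the median of all compounds, cut at about 26% in these data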
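Measured by: optical density (absorbance) at 615 nm; System: modified budding yeast, DeaD strain; Medium: restrictive CSMM-D dextrose medium; Timing: 4 h preincubation then 48 h treatment at 30 °C.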
BB579 growth dn – yeast BB579 growth reduction in restrictive medium. S. cerevisiae BB579 growth, OD615, 48 h. inhibition, % at 10 µM. 140,000 tested, 0.51% active. AID 804;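 active = inhibition above a set limit, 3 SD over the mean compound inhibition, cut at about 44% in these data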
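Detection: OD615 turbidity measurement; Material: Saccharomyces cerevisiae DeaD strain BB579, replicative lifespan model yeast; Timing: 48 h exposure, 30 °C; Doses: single 10 µM dose; Medium: CSMM-D restrictive synthetic medium containing dextrose (glucose); Controls: amphotericin B at 10 µg/mL as positive control.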
RAM network inh – blocks the yeast RAM network | S. cerevisiae dse1pr::URA3 reporter, 5-FOA growth OD615, 2 d; analog-sensitive cbk1-as2 kinase mutant strain | inhibition, % at 50 µM | 190,000 tested, 1.8% active;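 active = inhibition above a set limit, 3 SD over mean compound inhibition, cut at about 8.4% in these data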;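 note: inhibition rescues growth on 5-FOA so higher OD means more RAM inhibition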
sdo1 growth – restores growth of sdo1-depleted yeast; z-score at 10 µM; 140,000 tested, 0.21% active; S. cerevisiae sdo1-depleted JHY4D growth rescue, OD600 30 h; hits give high values; pdr5 snq2 efflux-pump mutant strain;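 active = z-score above 3 at both the 24 hr and the 30 hr optical density reads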
Large screens that a line does not name were inactive.

Cc1c(C(=O)C(=O)NCc2ccco2)c2ccccc2n1C	none (no result: Yeast life ext, BB579 growth dn, sdo1 growth)
COc1cccc(C(=O)N(Cc2nc(-c3cccc(C)c3)no2)C(C)C)c1OC	none
COc1cccc(/C=C/C(=C2/C(=O)N(c3ccccc3)N=C2C)c2ccccc2)c1OC	none
NC(=O)COc1ccc(=O)n(-c2ccccc2)n1	none
O=C1C(Cl)=C(N2CCCCC2)C(=O)C(Cl)=C1c1cnc(N2CCCCC2)s1	RAM network inh 9.5 (no result: Yeast life ext)
CCOC(=O)C1=C(O)/C(=C/c2ccc(OCC(=O)O)c(OCC)c2)SC1=Nc1ccccc1	RAM network inh 10 (no result: Yeast life ext, BB579 growth dn, sdo1 growth)
O=C(CCCC(=O)NNC(=O)Nc1ccccc1)NNC(=O)Nc1ccccc1	none (no result: Yeast life ext, BB579 growth dn, sdo1 growth)
O=C(NCc1ccco1)c1c(O)c2cccc3c2n(c1=O)CCC3	Yeast life ext 47
CC(C)c1cc[n+](-c2nc([O-])sc2C=O)cc1	Yeast life ext 31
CO/N=C\C(=N\Nc1ccc(OC)cc1)C(=O)c1ccccc1	none
O=C(CSC1=NS(=O)(=O)c2ccccc21)Nc1ccccc1	BB579 growth dn 73
O=C(CSc1cccc2cccnc12)OCC(=O)c1ccccc1	none
O=S(=O)(c1ccccc1)N(CC(O)Cn1c2ccccc2c2ccccc21)c1ccccc1 (stereo not given)	none
O=C(Nc1ccccc1)c1nsnc1C(=O)Nc1ccccc1	none (no result: Yeast life ext, BB579 growth dn, sdo1 growth)
COc1ccc(/C=C2\SC(=N)N(c3nccs3)C2=O)cc1OC	Yeast life ext 38
CC(C)(C)NC(=O)CCc1ncc(C(F)(F)F)cc1Cl	none (no result: Yeast life ext, BB579 growth dn, sdo1 growth)
O=C(COC(=O)/C=C/c1cccc(Br)c1)NCCC1=CCCCC1	RAM network inh 9.8
CC(C)[C@H](NC(=O)c1ccco1)C(=O)OCC(=O)Nc1ccccc1OC(F)F	none (no result: Yeast life ext, BB579 growth dn, sdo1 growth)
CCCCN(C)CCNC(=O)CCNC(=O)Cn1ccc2ccccc2c1=O	none (no result: Yeast life ext, BB579 growth dn, sdo1 growth)
Nc1ccc(SC(F)(F)F)cc1C(=O)c1ccccc1	BB579 growth dn 57
COc1ccc(C)cc1S(=O)(=O)N(CC(=O)N1CCOCC1)Cc1ccccc1	none
CC(C)n1nc(C(=O)Oc2cccc(Cl)c2Cl)c2ccccc2c1=O	Yeast life ext 35
O=C(/C=C/c1ccco1)OCC1CCCN2CCCCC12 (stereo not given)	none (no result: Yeast life ext, BB579 growth dn, sdo1 growth)
COc1ccc(CN2CCC(CO)(CCOc3ccccc3)CC2)cc1C	none (no result: Yeast life ext, BB579 growth dn, sdo1 growth)
COc1ccc(C)cc1S(=O)(=O)N1CCN(c2cccc(C(F)(F)F)c2)CC1	RAM network inh 11
O=Cc1ccc(OC(=O)c2cccnc2)cc1	none (no result: Yeast life ext, BB579 growth dn, sdo1 growth)
C=CCn1c(SCC(=O)Nc2sccc2C(N)=O)nc2sc(CC)cc2c1=O	RAM network inh 8.5
O=C(NNC1CC(=O)N(c2ccc(Br)cc2)C1=O)c1ccccn1 (stereo not given)	none (no result: Yeast life ext, BB579 growth dn, sdo1 growth)
Cc1cc(Cl)ccc1OC(C)C(=O)Nc1ccccc1N1CCOCC1 (stereo not given)	RAM network inh 9.5
COc1ccc(N2CCN(S(=O)(=O)c3cccc(C(F)(F)F)c3)CC2)cc1	none
CN(Cc1cc(=O)n2ccsc2n1)C1CCCCC1	none (no result: Yeast life ext, BB579 growth dn, sdo1 growth)
Cc1cc(C)cc(OCC(=O)OCc2nnc(-c3ccccc3)o2)c1	none (no result: Yeast life ext, BB579 growth dn, sdo1 growth)
O=C(NCc1ccccc1)c1c(O)c2cccc3c2n(c1=O)CCC3	none
CCc1cc2c(=O)c(Oc3ccccc3)c(C)oc2cc1O	Yeast life ext 69
Cc1ccc(N2CN=C3SCC(=O)N3C2)cc1C	none (no result: Yeast life ext, BB579 growth dn, sdo1 growth)
O=C(COc1cccnc1[N+](=O)[O-])NCCc1ccc(F)cc1	none (no result: Yeast life ext, BB579 growth dn, sdo1 growth)
Cc1cccc(C(=O)NC(=S)NNC(=O)c2cccs2)c1	BB579 growth dn 49
C=CCn1c(=NC(=O)c2sc3ccccc3c2Cl)sc2cc(S(N)(=O)=O)ccc21	none
O=C(CC(=O)c1ccccc1O)c1ccc(F)cc1	BB579 growth dn 53
Cc1ccc(CSc2nc3ccccc3cc2C=O)cc1	RAM network inh 10.4
Cc1ccc(S(=O)(=O)N2CCN(CC(O)c3ccccc3)CC2)cc1C (stereo not given)	none (no result: Yeast life ext, BB579 growth dn, sdo1 growth)
COc1cc2cc(CN(Cc3cccs3)C(=S)Nc3cccc(C)c3)c(=O)[nH]c2cc1OC	RAM network inh 8.9
CCOC(=O)c1c(-c2cccs2)csc1NC(=O)c1ccncc1	RAM network inh 9.6
Cc1ccc(S(=O)(=O)c2c(N)n(CCN3CCOCC3)c3nc4ccccc4nc23)cc1C	RAM network inh 11
Cc1ccc(S(=O)(=O)N2CCC(C(=O)NNC(=O)c3ccncc3)CC2)cc1	none (no result: Yeast life ext, BB579 growth dn, sdo1 growth)
O=C(NCCc1ccc(Cl)cc1)c1nnc(Cc2ccc(Cl)cc2)o1	none
O=C(c1ccc(Cl)cc1)c1cnc(-c2ccccc2)s1	none
O=S(=O)(CCSc1ccccn1)c1nc2ccccc2s1	Yeast life ext 60
CCOc1ccc(C(=O)Nc2ccc(Cl)cn2)cc1Cl	RAM network inh 8.7
COC(=O)CSc1nc(N)c(C#N)c(-c2ccco2)c1C#N	none
CCNCCNC(=O)c1c(O)c2cccc3c2n(c1=O)CCC3	Yeast life ext 70
CCOC(=O)c1sc2nc3c(SCC(=O)O)cc(C(=O)c4ccccc4O)cn3c(=O)c2c1C	none (no result: Yeast life ext, BB579 growth dn, sdo1 growth)
O=C(NCc1cccnc1)c1cccc2c1C(=O)N(C1CCCCC1)C2	Yeast life ext 52.2
COc1ccc(-n2c(Cc3cccn3C)nnc2SCC(=O)Nc2ccccc2)cc1	RAM network inh 9.8
Cc1ccc(NC(=O)c2ccccc2NS(=O)(=O)c2ccc(F)cc2)cc1S(=O)(=O)N1CCCCC1	RAM network inh 8.9
COc1ccc(C(C)C)cc1S(=O)(=O)N1CC(C)OC(C)C1 (stereo not given)	none (no result: Yeast life ext, BB579 growth dn, sdo1 growth)
O=Cc1cc2ccccc2nc1SCc1ccc(Cl)c(Cl)c1	RAM network inh 8.6
O=C(CN1CCCCC1)Nc1ccc(NC(=O)c2ccccc2Cl)cc1Cl	none
Cc1ccccc1-n1ncc2c(SCC(=O)N3c4ccccc4CC3C)ncnc21 (stereo not given)	none
COc1ccc(N2CC(C(=O)Nc3nnc(SCc4ccccn4)s3)CC2=O)cc1 (stereo not given)	none
COCCn1c(COc2ccc(OC)cc2)nc2ccccc21	none
COc1ccc(NC(=O)/C(Cl)=C(/Cl)S(=O)Cc2ccccc2)cn1 (stereo not given)	Yeast life ext 53
COc1cccc(CC2(CO)CCCN(Cc3ccc4c(c3)OCCO4)C2)c1 (stereo not given)	none (no result: Yeast life ext, BB579 growth dn, sdo1 growth)
O=C(Cn1cc([N+](=O)[O-])cn1)Nc1cccnc1	none (no result: Yeast life ext, BB579 growth dn, sdo1 growth)
CCOC(=O)C=C(C(=O)OCC)C(=O)OCC	none (no result: Yeast life ext, BB579 growth dn, sdo1 growth)
Cn1ncc(C#N)c1/N=C/N1CCOCC1	Yeast life ext 40
